Compound activity (PubChem BioAssay)
UBC13 inh = inhibitors of human UBC13 polyubiquitin chain formation. AID 485273. 330,000 compounds, 0.47% hits. P61088. TR-FRET. inhibition, % at 20 µM; in the data active = inhibition above about 45%, passing the limit was not always enough; inconclusive = no clear call, values can overlap the other calls
PP1 inh = counter-screen for PP5 inhibitors: inhibitors of human PP1-alpha. inhibition, % at 6.7 µM. P62136. purified PP1alpha, OMFP fluorescence. 320,000 compounds, 0.9% hits;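 active = inhibition above the mean inhibition of all tested compounds plus 3 SD, computed separately for each screening campaign, cut at about 15% in these data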
AI-2 QS modul = modulates the Vibrio harveyi AI-2 quorum sensing system | Vibrio harveyi JMH597 AI-2 luminescence/OD600 ratio, 9 h; active compounds read low; strain lacks LuxN and CqsS sensors; 0 = neutral-control median | activity change, % at 7.5 µM | 300,000 compounds, 0.4% hits | AID 2094; in the data active = activity change below about -75%, passing the limit was not always enough; inconclusive = no clear call, values can overlap the other calls;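 also: luminescence divided by OD600 gain over 9 h not by final OD600 alone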
T cruzi inh = T. cruzi replication inhibition. inhibition, % (test concentration not listed). AID 1885. 300,000 compounds, 1.4% hits. T. cruzi beta-gal in NIH3T3, luminescence, 90 h;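 active = mean inhibition across valid replicates above about 55%, limit read from the data; inconclusive = mean below that limit but half or more replicates reach it; inactive = mean below it, under half of replicates reach it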;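 also: signal also drops with host cell toxicity which is not excluded here; 0% = plate median of DMSO wells and 100% = zero luminescence signal; higher percent means less beta-gal luminescence so fewer parasites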
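Test system: β-gal T. cruzi (Tulahuen C4) inside NIH/3T3 cells / Quantity: 5,000 cells/well / Measured by: luminescence from GalScreen with 0.05% NP40, read after 60 min / Medium: DMEM plus 2% FBS / Measure: parasite load inhibition, % / Reagent: Tulahuen C4 trypomastigotes, 5000/well / Schedule: co-culture of at least 90 h after 3 h attachment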
p-CIP stab down = compounds decreasing mouse p/CIP protein stability; 290,000 compounds, 0.01% hits; F442A p/CIP-EGFP cells, EGFP fluorescence, 16 h; decrease of EGFP signal, % at 10 µM; Q05BA5;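 active = EGFP signal decrease of at least 30% at 10 µM or well 3 SD below plate mean, unless failing retest; inactive = the rest, including hits failing retest or dose response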
Target sequence (Q05BA5 1-1403): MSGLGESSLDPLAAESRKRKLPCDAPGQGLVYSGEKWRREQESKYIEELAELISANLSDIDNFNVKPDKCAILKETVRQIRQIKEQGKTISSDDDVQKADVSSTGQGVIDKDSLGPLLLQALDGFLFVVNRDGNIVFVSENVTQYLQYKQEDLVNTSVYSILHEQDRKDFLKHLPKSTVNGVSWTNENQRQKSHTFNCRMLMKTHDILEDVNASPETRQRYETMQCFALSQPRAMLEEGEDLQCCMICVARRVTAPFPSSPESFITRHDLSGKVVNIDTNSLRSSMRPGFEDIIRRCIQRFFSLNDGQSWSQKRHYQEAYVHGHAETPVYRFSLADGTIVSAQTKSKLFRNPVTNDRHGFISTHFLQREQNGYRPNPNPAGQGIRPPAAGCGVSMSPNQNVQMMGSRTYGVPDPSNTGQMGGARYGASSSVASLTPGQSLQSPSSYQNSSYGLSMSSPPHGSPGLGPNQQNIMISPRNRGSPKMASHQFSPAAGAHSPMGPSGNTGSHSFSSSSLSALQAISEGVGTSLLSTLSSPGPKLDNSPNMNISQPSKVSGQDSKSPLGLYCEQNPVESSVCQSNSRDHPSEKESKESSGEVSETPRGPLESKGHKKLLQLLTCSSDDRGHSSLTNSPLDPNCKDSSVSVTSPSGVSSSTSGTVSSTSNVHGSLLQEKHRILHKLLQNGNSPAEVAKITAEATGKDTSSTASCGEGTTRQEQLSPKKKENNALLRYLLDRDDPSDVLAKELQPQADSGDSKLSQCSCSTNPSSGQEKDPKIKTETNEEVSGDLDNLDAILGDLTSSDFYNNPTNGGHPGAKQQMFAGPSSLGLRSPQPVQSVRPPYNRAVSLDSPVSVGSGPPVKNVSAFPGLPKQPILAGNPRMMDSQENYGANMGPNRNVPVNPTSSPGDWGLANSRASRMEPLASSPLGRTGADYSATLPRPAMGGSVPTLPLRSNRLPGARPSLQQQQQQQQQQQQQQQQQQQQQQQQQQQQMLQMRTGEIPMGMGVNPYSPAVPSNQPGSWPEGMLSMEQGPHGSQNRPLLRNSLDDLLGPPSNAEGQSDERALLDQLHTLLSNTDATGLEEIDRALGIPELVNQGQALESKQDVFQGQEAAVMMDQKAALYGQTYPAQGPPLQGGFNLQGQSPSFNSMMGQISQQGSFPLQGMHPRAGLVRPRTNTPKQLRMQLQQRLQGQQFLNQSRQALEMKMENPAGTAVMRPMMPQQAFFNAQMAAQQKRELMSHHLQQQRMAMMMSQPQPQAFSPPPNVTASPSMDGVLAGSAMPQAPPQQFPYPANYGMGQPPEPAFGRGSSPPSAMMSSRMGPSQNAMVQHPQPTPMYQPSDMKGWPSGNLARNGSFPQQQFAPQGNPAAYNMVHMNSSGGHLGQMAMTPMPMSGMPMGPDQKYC
The depositor's hits bear a star; ? = inconclusive; nt = no result given. Compounds with a hit are over-represented: about 2.8% of the library has one in this group of screens.

SMILES	UBC13 inh	PP1 inh	AI-2 QS modul	T cruzi inh	p-CIP stab down
Cc1ccc2nc(N(CCCN(C)C)C(=O)CCc3ccccc3)sc2c1	nt	0.5	24.7	45.1	-17.4
CCc1ccc(CN(Cc2cccnc2)C(=O)/C=C/c2ccc(OC)cc2)cc1	2.5	9.4	3.1	63.6*	-7.9
COc1ccc(OC)c(C2C(C(=O)c3ccccc3)=C(C)Nc3nc4ccccc4n32)c1 (stereo unspecified)	-17.4	0.6	2.5	69.5*	-1.5
Cc1ccccc1OCCN1C(=O)C(=O)c2cccc(C)c21	2.3	16.2*	5.7	8.9	-6.5
CC(O)CNc1nc2sc3c(c2c(=O)n1CCc1ccccc1)CCCCC3 (stereo unspecified)	-1.4	0.1	42.3	56.9*	0.9
Cc1ccsc1/C=N/NC(=O)c1ccc(-n2cccc2)cc1	-12.5	2.5	15.2	5.3	5.4
Cc1ccc(NC(=O)c2c(C(F)(F)F)nn(C)c2SCc2cccc(C(F)(F)F)c2)cc1C	-10.5	-5.0	-1.4	58.8*	-14.0
CC(=NCCCn1ccnc1)c1c(-c2ccccc2)[nH]n(-c2nc3ccccc3s2)c1=O	-2.0	16.7*	11.7	21.2	-3.1
Cc1c(C(=O)N2CCN(S(=O)(=O)c3ccc(F)cc3)CC2)oc2ccccc12	-0.4	-2.8	3.8	56.0*	nt
O=C(NCC1CCCO1)c1ccc([N+](=O)[O-])s1 (stereo unspecified)	-10.6	-1.7	93.9	66.7*	-18.8
Cc1ccc(C)c(-n2c(-c3ccc(Br)cc3)csc2=NC(=O)c2ccccc2F)c1	38.6	-3.7	11.2	63.6*	-8.6
CC1=CC(C)(C)Nc2ccc(OC(=O)CN3C(=O)CCC3=O)cc21	0.6	-0.4	10.1	55.9*	-11.5
Cn1cncc1C#Cc1ccc2cc(CCO)oc(=O)c2c1	11.3	-2.9	nt	nt	nt
COc1cc(/C=C2/SC(=S)N(Cc3ccccc3)C2=O)ccc1OS(C)(=O)=O	-3.8	2.6	-7.6	7.9	-7.2
CN(C)CCCN(C(=O)COc1ccc(Cl)cc1)c1nc2cc3c(cc2s1)OCO3	35.2	3.3	11.9	23.3	0.9
COc1cccc(C2c3[nH]c4ccccc4c3CCN2Cc2cccn2-c2ncccn2)c1 (stereo unspecified)	13.2	3.4	6.9	50.3	-20.3
N#Cc1c(-c2ccccc2)nc(SCc2cccc(Cl)c2)[nH]c1=O	22.5	17.2*	12.6	-1.2	-2.6
COc1ccc(C(=O)/C=C/C(=O)N(CC(=O)NC2CCCCC2)Cc2ccc(F)cc2)c(O)c1	nt	nt	3.6	58.8*	-5.0
Cc1cc(Cl)c(OCCCNCc2ccccc2)c(Br)c1	0.8	5.0	17.1	56.2*	-1.9
O=[N+]([O-])c1ccccc1S(=O)(=O)NCCSCc1ccco1	-1.0	17.3*	nt	nt	nt
N#Cc1ccccc1S(=O)(=O)N1CCN(C(=O)C2CCCCC2)CC1	-13.9	nt	nt	nt	nt
C/C(=N\N=C(N)N)c1ccc(Cl)c(Cl)c1	19.1	1.6	26.9	53.4	1.2
CC(C)c1ccc(NC(=O)[C@H](Cc2c[nH]c3ccccc23)NC(=O)[C@@H]2Cc3ccccc3CN2)cc1	3.3	16.5*	11.1	16.5	-2.7
Cc1ccc2nc(N(CCN(C)C)C(=O)c3ccc4c(c3)OCCO4)sc2c1	9.6	-8.9	2.7	71.7*	-7.7
COc1ccc2[nH]c(CN3CCN(CC=C(C)C)C(CCO)C3)c(C)c2c1 (stereo unspecified)	1.6	-4.7	31.9	40.7	7.6
SMILES	UBC13 inh	PP1 inh	AI-2 QS modul	T cruzi inh	p-CIP stab down
COc1ccc([C@@H]2CC(=O)c3c(O)cc(O[C@@H]4OC(CO[C@@H]5OC(C)[C@H](O)[C@H](O)C5O)[C@@H](O)[C@@H](O)C4O)cc3O2)cc1O (stereo partly specified)	-10.5	-0.6	15.8	5.6	nt
C#CCOCCOCCOCCNc1nc(N2CCN(C(=O)C([C@@H](C)O)n3cc([C@@H](N)CCCCN)nn3)CC2)nc(N2CCN(C(=O)[C@H](CCC(=O)O)n3cc([C@@H](N)[C@H](C)CC)nn3)CC2)n1 (stereo partly specified)	12.9	nt	nt	nt	nt
O=S(=O)(Nc1ccncc1)c1cc(Cl)c(Cl)cc1Cl	-8.0	7.0	24.3	-6.8	-12.2
C/C(Cn1cnc([N+](=O)[O-])n1)=N\NC(=O)c1ccc(F)cc1	2.0	2.6	27.8	47.8	-3.8
O=C(/C=C/c1ccccc1O)c1ccc(Cl)cc1	8.8	16.6*	-56.1	-9.3	6.0
CN(C(=O)COc1ccc(Cl)cc1Cl)C1(C)CCS(=O)(=O)C1 (stereo unspecified)	-0.2	-4.2	10.5	-5.9	nt
OCCN1CCN(C(c2cccs2)c2ccc3cccnc3c2O)CC1 (stereo unspecified)	nt	nt	nt	nt	1.8
Cc1ccc(C)c(-c2csc(NC(=O)c3cnccn3)n2)c1	-17.6	-3.0	-4.8	92.5*	7.7
Cc1c(C(=O)Nc2cc(S(=O)(=O)N3CCOCC3)ccc2N2CCOCC2)oc2ccccc12	19.6	-0.8	0.1	74.7*	-1.1
C=CCn1c(SCc2ccc(OC)cc2)nnc1-c1cccnc1	7.2	1.3	7.5	-11.4	-3.2
O=C(Nc1cc(S(=O)(=O)N2CCCCC2)ccc1O)c1ccccc1NS(=O)(=O)c1ccc(F)c(F)c1	-17.2	16.1*	44.2	9.9	-1.7
COc1ccc2nc(SCC(=O)Nc3ccc(S(=O)(=O)N4CCCC4)cc3)c(C#N)cc2c1	44.1	9.8	16.2	28.0	-19.9
O=C(Nc1cccnc1)c1ccc([N+](=O)[O-])o1	-10.9	-2.9	-107.8*	19.2	-11.6
C=CCOc1ccc(C(=O)n2cc(C(=O)OC)c3ccccc32)cc1	-19.1	-1.4	9.4	3.1	-3.2
C=CCNC(=S)N/N=C/c1ccc(OCc2ccccc2Cl)cc1	9.9	4.8	18.7	64.9*	10.3
Cc1ccc(CSc2ccc3nnc(-c4ccccn4)n3n2)cc1	5.2	16.0*	29.3	-1.3	-5.5
CSc1ccccc1OCc1cc(C(=O)NCCCn2nc(C)cc2C)no1	-6.1	-1.6	22.8	18.3	-5.3
CCc1ccc2c(c1)C1(NN=C(c3ccc(C)cc3)S1)C(=O)N2 (stereo unspecified)	-45.2	4.5	-44.7	?	-0.4
Cc1ccc(Sc2cc(C(=O)NCCN(C)C)c3ccccc3n2)cc1	3.0	0.7	9.5	52.0	1.7
COc1ccc(/C=C/c2ccc3cccc(O)c3n2)cc1Br	-18.9	17.1*	21.9	44.2	3.8
COc1ccc(Br)cc1/C=N/Nc1ccccn1	6.6	nt	22.3	2.1	7.3
NC(=S)N/N=C/c1ccc(-c2ccc(Cl)c(Cl)c2)o1	-9.8	6.2	-38.6	59.6*	-14.1
Cc1cccc(NC(=O)CN2CCN(C(=O)c3c(C)nn(Cc4ccccc4)c3C)CC2)c1C	0.6	-5.8	nt	nt	nt
